Entries after “also recorded” stand apart in the source; their conditions may differ. Where two headings read alike, the source gives them in different places. Where a SMILES comes first, the peptide text is derived from it. The star is where a group is joined. Dnp = O=[N+]([O-])c1ccc(*)c([N+](=O)[O-])c1
Legend:
[1] = molecular target: T1, LPA3 (Homo sapiens, UniProt Q9UBY5); assay: LPA receptor-promoted intracellular Ca2+ mobilization, LPA3; assay type: cell-based; settings: for % inhibition at 10μM: Table 3, LPA3 inhibition; for LPA3 antagonist activity (in words): Ca2+ assay
T1 sequence (Q9UBY5 1-353): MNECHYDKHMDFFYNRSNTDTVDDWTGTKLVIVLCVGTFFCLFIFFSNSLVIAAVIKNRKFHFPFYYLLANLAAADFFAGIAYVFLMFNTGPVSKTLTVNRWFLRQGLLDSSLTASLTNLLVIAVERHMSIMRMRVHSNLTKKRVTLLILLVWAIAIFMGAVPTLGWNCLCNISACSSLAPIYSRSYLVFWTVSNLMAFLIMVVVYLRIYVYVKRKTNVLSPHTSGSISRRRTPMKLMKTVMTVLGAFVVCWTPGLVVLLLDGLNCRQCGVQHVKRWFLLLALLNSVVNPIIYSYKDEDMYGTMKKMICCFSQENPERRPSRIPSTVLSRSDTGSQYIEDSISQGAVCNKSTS

[2] = molecular target: T2, LPA1 (Homo sapiens, UniProt Q92633); assay: LPA receptor-promoted intracellular Ca2+ mobilization, LPA1; assay type: cell-based; settings: for LPA1 antagonist activity (in words): Ca2+ assay; for IC50: read-out: IC50 LPA1, dose response
T2 sequence (Q92633 whole entry, species assumed): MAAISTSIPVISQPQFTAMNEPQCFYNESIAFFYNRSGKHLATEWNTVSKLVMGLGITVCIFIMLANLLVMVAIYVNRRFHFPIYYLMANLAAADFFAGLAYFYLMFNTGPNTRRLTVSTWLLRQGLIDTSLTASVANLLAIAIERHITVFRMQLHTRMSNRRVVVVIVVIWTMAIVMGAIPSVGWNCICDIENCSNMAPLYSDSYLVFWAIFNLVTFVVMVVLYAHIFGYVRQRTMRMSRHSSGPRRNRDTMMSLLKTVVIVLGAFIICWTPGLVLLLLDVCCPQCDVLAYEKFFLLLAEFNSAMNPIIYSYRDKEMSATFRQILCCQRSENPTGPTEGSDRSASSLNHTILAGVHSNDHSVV
Method in brief: (§1)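 Cells stably expressing the given LPA receptor were plated and cultured overnight, then moved to serum-free medium for 4-6 h and loaded with fura-2. Intracellular Ca2+ was read on a plate fluorometer as the ratio of 520 nm emission under 340 vs 380 nm excitation. Test compounds were dissolved in methanol, diluted in buffer, and run in quadruplicate. IC50 was taken from concentration-response curves.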

[3] = molecular target: T3, LPA2 (Homo sapiens, UniProt Q9HBW0); assay: LPA receptor-promoted intracellular Ca2+ mobilization, LPA2; assay type: cell-based; settings: read-out: IC50 LPA2; dose response
T3 sequence (Q9HBW0 whole entry, species assumed): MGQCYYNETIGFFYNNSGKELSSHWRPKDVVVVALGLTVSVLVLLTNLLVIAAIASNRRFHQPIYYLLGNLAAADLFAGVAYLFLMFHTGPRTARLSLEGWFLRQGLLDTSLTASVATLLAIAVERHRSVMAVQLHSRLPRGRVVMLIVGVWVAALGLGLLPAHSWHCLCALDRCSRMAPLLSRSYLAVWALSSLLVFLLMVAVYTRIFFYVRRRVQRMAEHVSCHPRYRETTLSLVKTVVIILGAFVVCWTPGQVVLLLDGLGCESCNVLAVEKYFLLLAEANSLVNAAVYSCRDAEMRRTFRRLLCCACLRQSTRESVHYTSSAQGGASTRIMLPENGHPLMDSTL
Method in brief: as §1

[4] = molecular target: T4, LPA4 (Homo sapiens, UniProt Q99677); assay: LPA receptor-promoted intracellular Ca2+ mobilization, LPA4; assay type: cell-based; settings: read-out: IC50 LPA4; dose response
T4 sequence (Q99677 whole entry, species assumed): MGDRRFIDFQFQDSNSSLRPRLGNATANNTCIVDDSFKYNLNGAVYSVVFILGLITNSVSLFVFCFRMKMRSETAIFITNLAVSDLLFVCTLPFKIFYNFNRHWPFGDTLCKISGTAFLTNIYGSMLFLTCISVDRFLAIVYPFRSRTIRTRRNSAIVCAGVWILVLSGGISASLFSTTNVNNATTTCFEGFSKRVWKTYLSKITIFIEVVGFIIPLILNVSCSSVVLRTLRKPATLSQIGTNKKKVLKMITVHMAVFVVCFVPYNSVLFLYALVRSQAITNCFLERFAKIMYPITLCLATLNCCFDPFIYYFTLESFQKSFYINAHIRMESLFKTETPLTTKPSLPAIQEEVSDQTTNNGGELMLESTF
Method in brief: as §1

[5] = molecular target: T5, LPA5 (Homo sapiens, UniProt Q9H1C0); assay: LPA receptor-promoted intracellular Ca2+ mobilization, LPA5; assay type: cell-based; settings: for IC50: read-out: IC50 LPA5, dose response
T5 sequence (Q9H1C0 whole entry, species assumed): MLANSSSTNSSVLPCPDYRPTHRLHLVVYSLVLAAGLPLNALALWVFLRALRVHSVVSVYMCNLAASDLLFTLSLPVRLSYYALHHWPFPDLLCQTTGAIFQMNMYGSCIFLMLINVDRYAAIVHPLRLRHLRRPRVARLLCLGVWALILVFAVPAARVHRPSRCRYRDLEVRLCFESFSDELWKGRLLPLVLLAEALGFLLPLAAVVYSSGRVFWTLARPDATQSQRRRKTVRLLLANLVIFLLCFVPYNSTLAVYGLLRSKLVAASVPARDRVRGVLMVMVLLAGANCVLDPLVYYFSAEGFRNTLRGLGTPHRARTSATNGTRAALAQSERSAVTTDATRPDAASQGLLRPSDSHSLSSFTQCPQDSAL
Method in brief: as §1

[6] = molecular target: T2, LPA1; settings: read-out: IC50 LPA1; previously reported antagonists; NE no effect; cited from earlier work
[7] = molecular target: T3, LPA2; settings: previously reported antagonists, cited from earlier work; for IC50: read-out: IC50 LPA2, NE no effect
[8] = molecular target: T1, LPA3; settings: previously reported antagonists, cited from earlier work
[9] = molecular target: T4, LPA4; settings: read-out: IC50 LPA4; previously reported antagonists; NE no effect; cited from earlier work
[10] = molecular target: T5, LPA5; settings: read-out: IC50 LPA5; previously reported antagonists; NE no effect; cited from earlier work
[11] = 10 μM compound against 200 nM LPA

With `O=C(O)CN1C(=O)c2ccc(C(=O)c3cccc([N+](=O)[O-])c3)cc2C1=O` [Compound 15] the “% inhibition at 10μM” value [1, 11] was “Agonist”.
With `Cc1ccc(Oc2ccc3c(c2)C(=O)N(CC2CCCO2)C3=O)cc1` (stereo not shown) [Compound 14] the “LPA3 antagonist activity (in words)” value [1] was “not active”.
With `O=C(O)c1ccc2c(c1)C(=O)N(c1cccc(Oc3ccc([N+](=O)[O-])cc3)c1)C2=O` [Compound 20] the “LPA1 antagonist activity (in words)” value [2] was “LPA1 antagonists”, the IC50 [3] was greater than 10 µM and the “fold increase in potency compared to compound 5” value ([1]; LPA3 IC50 versus compound 5) was 6 fold. For the same compound, the “% inhibition at 10μM” value [1, 11] was greater than 50%, the IC50 [4] was greater than 10 µM and the “LPA5 antagonist activity (in words)” value ([5]; Ca2+ assay) was “LPA5 antagonist”.
For `CC(=O)COc1ccc(NC(=O)CN2C(=O)c3ccc([N+](=O)[O-])cc3C2=O)cc1` [Compound 18], the “% inhibition at 10μM” value [1, 11] was “Agonist”.
With `O=C(O)COc1ccc(N2C(=O)c3ccc(Oc4cccc([N+](=O)[O-])c4)cc3C2=O)cc1` [Compound 6] the “% inhibition at 10μM” value [1, 11] was “agonist”.
In the case of `NCC(=O)N[C@@H](CSc1ccc([N+](=O)[O-])cc1[N+](=O)[O-])C(=O)N[C@@H](CCC(=O)O)C(=O)O` [Compound 1] (H-Gly-Cys(Dnp)-Glu-OH), the IC50 [6] is listed as greater than 10 µM, the IC50 [7] is listed as greater than 10 µM and the “Imax LPA3” value [8] is listed as 69.8%. For the same compound, the IC50 [9] was greater than 10 µM and the IC50 [10] was greater than 10 µM.
`O=C(O)CN1C(=O)c2ccc(Oc3cccc([N+](=O)[O-])c3)cc2C1=O` [Compound 5, [5-(3-nitrophenoxy)-1,3-dioxo-1,3-dihydro-2-isoindol-2-yl]acetic acid] showed an IC50 [2] greater than 10 µM, an IC50 [3] greater than 10 µM and an IC50 [4] greater than 10 µM. For the same compound, the IC50 [5] was greater than 10 µM, the IC50 [6] was greater than 10 µM and the IC50 [7] was greater than 10 µM. For the same compound, the IC50 [9] was greater than 10 µM and the IC50 [10] was greater than 10 µM.
For `O=C(O)CN1C(=O)c2ccc(Oc3ccc([N+](=O)[O-])cc3)cc2C1=O` [Compound 11], the IC50 [2] was greater than 10 µM, the IC50 [3] was greater than 10 µM and the “LPA3 antagonist activity (in words)” value [1] was “no inhibition; also recorded: no activity”. The “LPA3 antagonist activity (in words)” value ([1]; listed as compound 11) was “no antagonist activity”, the IC50 ([1]; read-out: IC50 LPA3, dose response, activation by 200 nM LPA) was greater than 10 µM and the inhibition at 10 µM ([1]; read-out: Percent inhibiton at 10μM, Table 2, 10 μM compound against 200 nM LPA) was less than 10%. It also gave an IC50 [4] greater than 10 µM and an IC50 [5] greater than 10 µM.
In the case of `O=C(O)/C=C/C(=O)Nc1ccc(Oc2cccc(Oc3ccc(NC(=O)/C=C/C(=O)O)cc3)c2)cc1` [Compound 4], the IC50 [9] is given as greater than 10 µM and the IC50 [10] is given as greater than 10 µM.
In the case of `O=C(O)/C=C/C(=O)Nc1cccc(NC(=O)/C=C/C(=O)O)c1` [Compound 2], the IC50 ([8]; read-out: IC50 LPA3, NE no effect) is given as greater than 10 µM, the IC50 [9] is given as greater than 10 µM and the IC50 [10] is given as greater than 10 µM.
For `O=C(O)/C=C/C(=O)Nc1cccc(NC(=O)/C=C/C(=O)O)c1C(=O)O` [Compound 3], the IC50 [6] is listed as greater than 10 µM, the “Imax LPA2” value [7] is listed as 53.3% and the “Imax LPA3” value [8] is listed as 81.7%. The IC50 [9] was greater than 10 µM and the IC50 [10] was greater than 10 µM.
In the case of `Cc1ccc(Oc2ccc3c(c2)C(=O)N(CC(=O)O)C3=O)cc1` [Compound 12], the “LPA1 antagonist activity (in words)” value [2] is reported as “LPA1 antagonists”, the IC50 [3] is reported as greater than 10 µM and the IC50 [4] is reported as greater than 10 µM. The IC50 [5] was greater than 10 µM.
In the case of `O=C1c2ccc(Oc3cccc([N+](=O)[O-])c3)cc2C(=O)N1Cc1cccnc1` [Compound 8], the “LPA3 antagonist activity (in words)” value [1] is reported as “active”.

— PMC2771199 (Bioorganic & medicinal chemistry, 2009)
